Activity calls are given as the source filed them. The rule behind the calls is not given here.
Experiments:
[1] = AUC (0 to 12 hrs) in human at 50 mg, po BID administered on day 1 followed by 2-day wash out period after which dosing continued up to day 11 measured on day 11; assay type: ADME, organism-based; design: dose 50 mg, time < 12 hr, route oral; details: plasma
Procedure, shortened: (§1)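 Double-blind, placebo-controlled, randomized dose-escalation study in healthy male volunteers, six cohorts of eight (six active, two placebo). Oral dose on day 1, two-day washout, then dosing days 4–11; the 200 mg qd cohort was titrated over days 1–4. Venous blood taken predose and at 0.5–12 h on days 1, 4 and 11; plasma drug measured. τ 12 h (bid), 24 h (qd), 8 h (tid), 6 h (qid).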

Mus musculus = experiment: Toxicity in C57/Bl6 mouse assessed as increase in cutaneous blood flow in ear at 100 mg/kg, ip after 5 mins relative to vehicle treated control by laser doppler flowmetry; assay type: organism-based; design: dose 100 mg/kg, route intraperitoneal; details: in vivo
Procedure, shortened: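 Male C57/Bl6 mice (8–10 weeks, ~25 g) anesthetized with Nembutal ip (80 mg/10 mL/kg). Ear perfusion recorded by laser Doppler imaging: 3 min baseline, then vehicle (PBS, 40% HPBCD or 0.5% methylcellulose) or compound given ip at 5 mL/kg through a preinserted syringe, with readings for ~15 min. Expressed as % change of perfusion over baseline.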

[2] = Cmax in human at titreated po dose administered from day 1 to 4 followed by 200 mg, po QD administered up to day 11 measured on day 11; assay type: ADME, organism-based; design: dose 200 mg, route oral; details: in vivo
Procedure, shortened: (§2)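 Healthy male volunteers took part in a double-blind, randomized, placebo-controlled dose-escalation study, with cohorts of 8 (6 on drug, 2 on placebo). Each subject got an oral dose on day 1, then a 2-day washout, then dosing on days 4–11. The 200 mg qd group was titrated over days 1–4. Venous plasma was sampled predose and 0.5–12 h postdose on days 1, 4 and 11, and predose on days 5–10 for troughs.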

[3] = Cmax in human at 150 mg, po TID administered on day 1 followed by 2-days wash out period after which dosing continued up to day 11 measured on day 4; assay type: ADME, organism-based; design: dose 150 mg, route oral; details: in vivo; procedure, shortened: as §2
[4] = Plasma clearance in dog; assay type: ADME, organism-based, Canis lupus familiaris
Rattus norvegicus = experiment: Dose normalized AUC in Sprague-Dawley rat at 10 mg/kg, po; assay type: ADME, organism-based; design: dose 10 mg/kg, route oral; details: in vivo
Procedure, shortened: (§3)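 Male Sprague-Dawley rats were dosed at 10 mg/kg po or 2 mg/kg iv in 80% PEG400/20% phosphate-buffered saline, fasted overnight before the oral dose. Jugular blood was sampled serially from 0.25 to 21 h over 24 h, and heparinized plasma was prepared. Drug was assayed by HPLC/MS/MS (quantitation range 1–2000 ng/mL).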

[5] = Cmax in human at 150 mg, po TID administered on day 1 followed by 2-days wash out period after which dosing continued up to day 11 measured on day 1; assay type: ADME, organism-based; design: dose 150 mg, route oral; details: in vivo; procedure, shortened: as §2
[6] = Oral bioavailability in Sprague-Dawley rat at 10 mg/kg; assay type: ADME, organism-based; details: in vivo; procedure, shortened: as §3
[7] = Plasma clearance in rhesus monkey; assay type: ADME, organism-based, Macaca mulatta
[8] = Terminal half life in Sprague-Dawley rat at 2 mg/kg, iv; assay type: ADME, organism-based; design: dose 2 mg/kg, route intravenous; details: in vivo, read-out: beta t1/2 (converted); procedure, shortened: as §3
[9] = Cmax in human at 100 mg, po BID administered on day 1 followed by 2-day wash out period after which dosing continued up to day 11 measured on day 11; assay type: ADME, organism-based; design: dose 100 mg, route oral; details: in vivo; procedure, shortened: as §1
[10] = Cmin in human at 175 mg, po QID administered on day 1 followed by 2-days wash out period after which dosing continued up to day 11 measured on day 1 at 6 hrs; assay type: ADME, organism-based; details: in vivo, read-out: Cmin; procedure, shortened: as §2
[11] = AUC (0 to 8 hrs) in human at 150 mg, po TID administered on day 1 followed by 2-days wash out period after which dosing continued up to day 11 measured on day 4; assay type: ADME, organism-based; design: time < 8 hr, dose 150 mg, route oral; details: plasma; procedure, shortened: as §1
Homo sapiens [12] = experiment: Toxicity in dyslipedimc patient assessed as flushing at 150 mg administered TID during four week study; assay type: organism-based; details: in vivo
Homo sapiens [13] = experiment: Antidyslipidemic activity in dyslipidemia patient assessed as decrease in free fatty acid level at 150 mg administered TID during four week study; assay type: functional, organism-based
[14] = Volume of distribution in mouse; assay type: ADME, organism-based; details: in vivo
[15] = Cmin in human at 50 mg, po BID administered on day 1 followed by 2-day wash out period after which dosing continued up to day 11 measured on day 11 at 12 hrs; assay type: ADME, organism-based; details: in vivo, read-out: Cmin; procedure, shortened: as §2
Cytochrome P450 2D6 = Cytochrome P450 2D6 (Homo sapiens, UniProt P10635); experiment: Activity at CYP2D6; assay type: ADME
[16] = Cmin in human at 100 mg, po BID administered on day 1 followed by 2-day wash out period after which dosing continued up to day 11 measured on day 4 at 12 hrs; assay type: ADME, organism-based; details: in vivo, read-out: Cmin; procedure, shortened: as §2
[17] = Cmax in human at 150 mg, po BID administered on day 1 followed by 2-day wash out period after which dosing continued up to day 11 measured on day 11; assay type: ADME, organism-based; design: dose 150 mg, route oral; details: in vivo; procedure, shortened: as §2
[18] = Cmax in human at 50 mg, po BID administered on day 1 followed by 2-day wash out period after which dosing continued up to day 11 measured on day 4; assay type: ADME, organism-based; design: dose 50 mg, route oral; details: in vivo; procedure, shortened: as §2
[19] = Tmax in human at 175 mg, po QID administered on day 1 followed by 2-days wash out period after which dosing continued up to day 11 measured on day 1; assay type: ADME, organism-based; details: in vivo
Procedure, shortened: (§4)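 Double-blind, placebo-controlled, randomized multiple oral dose study in healthy male volunteers (cohorts of eight; six active, two placebo). Dose given on day 1, then a two-day washout, then dosing days 4–11; for the QD arm, subjects were titrated over days 1–4. Venous plasma sampled predose and 0.5, 1, 1.5, 2, 4, 6, 8, 10, 12 h postdose on days 1, 4 and 11. Tmax reported as median (min–max).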

[20] = Cmax in human at 150 mg, po TID administered on day 1 followed by 2-days wash out period after which dosing continued up to day 11 measured on day 11; assay type: ADME, organism-based; design: dose 150 mg, route oral; details: in vivo; procedure, shortened: as §2
[21] = Tmax in human at titreated po dose administered from day 1 to 4 followed by 200 mg, po QD administered up to day 11 measured on day 11; assay type: ADME, organism-based; details: in vivo; procedure, shortened: as §4
[22] = AUC (0 to 12 hrs) in human at 100 mg, po BID administered on day 1 followed by 2-day wash out period after which dosing continued up to day 11 measured on day 4; assay type: ADME, organism-based; design: time < 12 hr, dose 100 mg, route oral; details: plasma; procedure, shortened: as §1
Homo sapiens [23] = experiment: Antidyslipidemic activity in human assessed as decrease in free fatty acid level titreated po dose administered from day 1 to 4 followed by 200 mg, po QD administered up to day 11 measured on day 4 and 11; assay type: functional, organism-based
Procedure, shortened: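 Healthy male volunteers in a randomized, double-blind, placebo-controlled multiple-dose study, six active and two placebo subjects per cohort. Oral dosing on day 1, two-day washout, then days 4–11, with titration over days 1–4 for the qd arm.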

[24] = AUC (0 to 12 hrs) in human at 150 mg, po BID administered on day 1 followed by 2-day wash out period after which dosing continued up to day 11 measured on day 11; assay type: ADME, organism-based; design: dose 150 mg, time < 12 hr, route oral; details: plasma; procedure, shortened: as §1
[25] = Cmax in human at 100 mg, po BID administered on day 1 followed by 2-day wash out period after which dosing continued up to day 11 measured on day 4; assay type: ADME, organism-based; design: dose 100 mg, route oral; details: in vivo; procedure, shortened: as §1
[26] = Cmin in human at 100 mg, po BID administered on day 1 followed by 2-day wash out period after which dosing continued up to day 11 measured on day 1 at 12 hrs; assay type: ADME, organism-based; details: in vivo, read-out: Cmin; procedure, shortened: as §2
[27] = Cmin in human at 150 mg, po BID administered on day 1 followed by 2-day wash out period after which dosing continued up to day 11 measured on day 11 at 12 hrs; assay type: ADME, organism-based; details: in vivo, read-out: Cmin; procedure, shortened: as §2

Cytochrome P450 2D6, sequence (P10635 whole entry): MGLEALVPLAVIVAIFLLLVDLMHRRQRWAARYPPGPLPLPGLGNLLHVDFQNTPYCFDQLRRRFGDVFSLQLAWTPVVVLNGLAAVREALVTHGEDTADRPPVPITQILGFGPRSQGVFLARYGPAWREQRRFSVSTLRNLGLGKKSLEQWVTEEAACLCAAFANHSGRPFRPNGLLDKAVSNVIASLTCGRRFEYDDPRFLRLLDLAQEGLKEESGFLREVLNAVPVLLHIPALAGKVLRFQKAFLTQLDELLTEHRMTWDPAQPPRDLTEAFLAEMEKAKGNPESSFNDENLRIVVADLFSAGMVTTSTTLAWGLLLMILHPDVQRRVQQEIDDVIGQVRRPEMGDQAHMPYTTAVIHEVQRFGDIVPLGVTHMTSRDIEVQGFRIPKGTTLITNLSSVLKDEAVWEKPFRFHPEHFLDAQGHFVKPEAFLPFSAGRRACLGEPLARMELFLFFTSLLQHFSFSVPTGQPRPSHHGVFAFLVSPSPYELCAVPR

O=C(O)c1n[nH]c2c1C[C@H]1C[C@@H]21
AUC at 12 h [1]: 0.0254 µM·h | Activity (Mus musculus): 30% | Cmax [2]: 49.8 nM | Cmax [3]: 52.6 nM | clearance [4]: 3.1 mL/min/kg | AUC/dose (Rattus norvegicus): 5.1 µM·kg·h/mg | Cmax [5]: 48400 nM | bioavailability [6]: 83% | clearance [7]: 5.1 mL/min/kg | half-life [8]: 2.4 h | Cmax [9]: 32.5 nM | concentration at 6 h [10]: 4.01 nM | AUC at 8 h [11]: 0.0885 µM·h | Activity (Homo sapiens [12]): Non-toxic | Activity (Homo sapiens [13]): Active | Vd [14]: 0.75 L/kg | concentration at 12 h [15]: 0.045 nM | Activity (Cytochrome P450 2D6): Not Active | concentration at 12 h [16]: 0.083 nM | Cmax [17]: 27.7 nM | Cmax [18]: 12.3 nM | Tmax [19]: 1.25 h | Cmax [20]: 44.9 nM | Tmax [21]: 1.25 h | AUC at 12 h [22]: 0.0657 µM·h | Activity (Homo sapiens [23]): Active | AUC at 12 h [24]: 0.0788 µM·h | Cmax [25]: 33.1 nM | concentration at 12 h [26]: 0.124 nM | concentration at 12 h [27]: 0.208 nM
